Measured values collected from several papers.
Each line is one published result; the experiments were not run side by side.
SIRT6: NAD-dependent protein deacylase sirtuin-6 (SIRT6, Homo sapiens, UniProt Q8N6T7)
CCR2: C-C chemokine receptor type 2 (CCR2, Homo sapiens, UniProt P41597)
CCR5: C-C chemokine receptor type 5 (CCR5, Homo sapiens, UniProt P51681)
CTSB: Cathepsin B (CTSB, Homo sapiens, UniProt P07858)
TEK: Angiopoietin-1 receptor (TEK, Homo sapiens, UniProt Q02763)
FLT4: Vascular endothelial growth factor receptor 3 (FLT4, Homo sapiens, UniProt P35916)
ALK: ALK tyrosine kinase receptor (ALK, Homo sapiens, UniProt Q9UM73)
FASN: Fatty acid synthase (FASN, Gallus gallus, UniProt P12276)
SCN5A: Sodium channel protein type 5 subunit alpha (SCN5A, Homo sapiens, UniProt Q14524)
PTPRC: Receptor-type tyrosine-protein phosphatase C (PTPRC, Homo sapiens, UniProt P08575)

Nc1nonc1-n1cc(C(=O)N/N=C/c2ccc(C(F)(F)F)cc2C(F)(F)F)nn1  IC50 (SIRT6; enzyme activity; inhibitor; fluorescence): 2690 nM
CCS(=O)(=O)N1CC(CC#N)(n2cc(-c3ncnc4[nH]ccc34)cn2)C1  IC50 (Multidrug and toxin extrusion protein 1 (SLC47A1, Homo sapiens, UniProt Q96FL8); transporter uptake; inhibitor; radiometric; 2 min): 76700 nM
CN(Cc1ccc(NC(=O)C2=Cc3cc(-c4ccc(OCCCF)cc4)ccc3CCC2)cc1)C1CCOCC1  IC50 (CCR2; calcium signal; antagonist): 130 nM
NC(=S)c1ccc(C(=O)NOCc2ccc(C(F)(F)F)cc2)cc1  IC50 (SIRT6; enzyme activity; inhibitor; fluorescence): 2030 nM
CN(Cc1ccc(NC(=O)C2=Cc3cc(-c4ccc(OCCCCCF)cc4)ccc3CCC2)cc1)C1CCOCC1  IC50 (CCR5; ligand displacement; radioligand; cell membranes): 2000 nM
Cc1nc2ccccc2c(=O)n1NC(=O)CSc1nc2ccccc2c(=O)n1-c1ccccc1  IC50 (CTSB; enzyme activity; inhibitor): 62800 nM
CCn1ncc2c1-c1cnc(N)c(c1)O[C@H](C)c1cc(F)ccc1-c1nn(C)nc1C2  IC50 (TEK; enzyme activity; inhibitor; radiometric): 280 nM
CN(Cc1ccc(NC(=O)C2=Cc3cc(-c4ccc(OCCCO)cc4)ccc3CCC2)cc1)C1CCOCC1  IC50 (CCR2; ligand displacement; radioligand; cell membranes): 199 nM
COc1ccc2c(Oc3ccc4c(C(=O)Nc5ccccc5N)cccc4c3)ccnc2c1  IC50 (FLT4; enzyme activity; inhibitor): 9 nM
COC(=O)[C@@]1(c2ccc(F)cc2F)C[C@@H]1Oc1ccc(C#N)cc1-c1cc(C)[nH]n1 (racemic)  IC50 (ALK; enzyme activity; inhibitor; TR-FRET): 41 nM
CCc1ccc(/C=N/n2c(C)nc3ccc(C)cc3c2=O)s1  IC50 (CTSB; enzyme activity; inhibitor): 118000 nM
CC(=O)c1ccc2[nH]c3nc(C)ccc3c2c1  IC50 (ALK; enzyme activity; inhibitor; ELISA): > 10000 nM
O=C(Nc1ccn(Cc2ccc(O)cc2C(F)(F)F)n1)c1c(F)cccc1F  IC50 (Transient receptor potential cation channel subfamily V member 4 (Trpv4, Rattus norvegicus, UniProt Q9ERZ8); ion current): > 10000 nM
COc1cc(C[C@H]2C(=O)OC[C@@H]2Cc2ccc(OC)c(OC)c2)ccc1O  IC50 (Dual specificity calcium/calmodulin-dependent 3',5'-cyclic nucleotide phosphodiesterase 1A (PDE1A, Homo sapiens, UniProt P54750); enzyme activity; inhibitor): > 20000 nM
CNC(=O)c1cc2c(Oc3ccc(NC(=O)C4(C(=O)Nc5ccc(F)cc5)CC4)cc3)ccnc2cc1OC  IC50 (FLT4; enzyme activity; inhibitor; radiometric): 6 nM
Oc1ccc(-c2ccc3[nH]c4ncc(/C=C/c5cccc(F)c5)cc4c3c2)cc1  IC50 (ALK; enzyme activity; inhibitor; ELISA): > 10000 nM
Nc1nonc1-n1cc(C(=O)N/N=C/c2ccccc2C(=O)O)nn1  IC50 (SIRT6; enzyme activity; inhibitor; fluorescence): 59500 nM
NC(=O)c1ccc(C(=O)NOCc2ccc(C(=O)c3ccccc3)cc2)cc1  IC50 (SIRT6; enzyme activity; inhibitor; fluorescence): 2800 nM
C=C(C)[C@H](CC=C(C)C)Cc1c(O)cc(O)c2c1O[C@H](c1ccc(O)cc1O)CC2=O  IC50 (FASN; enzyme activity; inhibitor; radiometric): 6700 nM
CCS(=O)(=O)Nc1ccc(C(=O)NC2CC3CCC2C3)cc1 (stereo not shown)  IC50 (Pantothenate kinase 1 (Homo sapiens, UniProt Q8TE04); enzyme activity; inhibitor; ATP luminescence): 270 nM
CN(Cc1ccc(NC(=O)C2=Cc3cc(-c4ccc(OCCCCCO)cc4)ccc3CCC2)cc1)C1CCOCC1  IC50 (CCR2; calcium signal; antagonist): 10 nM
CCn1c(-c2nc3cc(C(=O)N4CCC[C@@H](N)C4)cc(OC)c3n2C)cc2cccnc21  IC50 (SCN5A; ion current; inhibitor): 50100 nM
NC(=O)c1ccc(C(=O)NOCc2ccccc2Cl)cc1  IC50 (SIRT6; enzyme activity; inhibitor; fluorescence): 11400 nM
COC[C@]1(c2ccc(F)cc2F)C[C@H]1Oc1ccc(C#N)cc1-c1cc(C)[nH]n1 (racemic)  IC50 (ALK; enzyme activity; inhibitor; TR-FRET): 43 nM
NC(=O)c1ccc(C(=O)NOCc2ccc(Sc3ccc(Cl)cc3)c(C(F)(F)F)c2)cc1  IC50 (SIRT6; enzyme activity; inhibitor; fluorescence): 1510 nM
COc1cc2nccc(Oc3ccc(NC(=O)c4cc5c(n(-c6ccccc6)c4=O)CCCC5=O)nc3)c2cc1OC  IC50 (Tyrosine-protein kinase Fyn (FYN, Homo sapiens, UniProt P06241); enzyme activity in cells; inhibitor; ATP luminescence): > 100 nM
COc1cc(/C=N/n2c(C)nc3ccc(C)cc3c2=O)cc([N+](=O)[O-])c1O  IC50 (CTSB; enzyme activity; inhibitor): 107000 nM
Nc1ncc2c(n1)-c1c([nH]c3ccc(-c4ccc(F)cc4)cc13)CCC2  IC50 (Myosin light chain kinase family member 4 (MYLK4, Homo sapiens, UniProt Q86YV6); enzyme activity; inhibitor; radiometric): 35 nM
O=C1c2ccccc2-c2cccc3cccc1c23  IC50 (PTPRC; enzyme activity; inhibitor; fluorescence): > 150000 nM
Cc1ccc(C(=O)Nc2ccc(Oc3cc4cnn(C)c4cc3-c3cn[nH]c3)c(F)c2)c(=O)n1-c1ccc(F)cc1  IC50 (TEK; enzyme activity; inhibitor; radiometric): 4 nM
O=c1cc(-c2ccccc2)oc2c1ccc1ccccc12  IC50 (Cyclin-dependent kinase 2, with cyclin E1 (CDK2, Homo sapiens, UniProt P24941); enzyme activity; inhibitor; ADP detection): > 100000 nM
C=CC(=O)Nc1ccc(N2CCC[C@@H](Nc3ncc(Cl)c(-c4c[nH]c5ccccc45)n3)C2)cc1C  IC50 (Cyclin-dependent kinase 2, with cyclin A (CDK2, Homo sapiens, UniProt P24941); enzyme activity; inhibitor; FRET): 1100 nM
OCc1cc(C(O)CNCCCCCCOCCCCc2ccccc2)ccc1O (stereo not shown)  IC50 (CCR5; calcium signal; antagonist): 64600 nM
CCCC#Cc1ccc2c(n1)[nH]c1ccccc12  IC50 (ALK; enzyme activity; inhibitor; ELISA): > 10000 nM
NC(=O)c1ccc(C(=O)NOCc2ccc(Sc3ccccc3Cl)c(C(F)(F)F)c2)cc1  IC50 (SIRT6; enzyme activity; inhibitor; fluorescence): 3820 nM
Cc1cccc(-c2cc(C)n[nH]2)c1  IC50 (ALK; enzyme activity; inhibitor; TR-FRET): 230000 nM
C=C(C)[C@H](CC=C(C)C)Cc1c(O)cc(OC)c(C(=O)/C=C/c2ccc(O)cc2O)c1O  IC50 (FASN; enzyme activity; inhibitor; radiometric): 9600 nM
Cc1[nH]c(N)nc1-c1ccnc(Nc2ccc(N3CCOCC3)cc2)c1  IC50 (Mitogen-activated protein kinase 10 (MAPK10, Homo sapiens, UniProt P53779); enzyme activity; inhibitor; ELISA): 1390 nM
Cc1cnc(-c2ccc(-c3ccc(NC(=O)Nc4c(F)cc(F)cc4F)cc3F)c3c2C(=O)NC3)[nH]1  IC50 (TEK; enzyme activity; inhibitor): 6.5 nM
CCN(CC)C(=S)SSC(=S)N(CC)CC  IC50 (PTPRC; enzyme activity; inhibitor; fluorescence): > 500000 nM
CCOC(F)(F)c1nnc2cnc(-c3cnc(OCC(F)(F)F)c(F)c3)cn12  IC50 (SCN5A; ion current; inhibitor; patch clamp): 989 nM
NC(=O)c1ccc(C(=O)NOCc2ccc(Sc3cc(Cl)cc(Cl)c3)c(C(F)(F)F)c2)cc1  IC50 (SIRT6; enzyme activity; inhibitor; fluorescence): 1240 nM
Cc1cc(-c2cc(C#N)ccc2O[C@H]2C[C@H]2c2ccc(F)cc2F)n[nH]1  IC50 (ALK; phosphorylation in cells; inhibitor; ELISA): > 1000 nM
O=C(NO)c1ccc(C(=O)NOCc2ccc(C(F)(F)F)cc2)cc1  IC50 (SIRT6; enzyme activity; inhibitor; fluorescence): 8340 nM
Cc1cc(-c2ccccc2)n[nH]1  IC50 (ALK; enzyme activity; inhibitor; TR-FRET): > 300000 nM
CN1CCN(c2ccc(Nc3ncc4cc(C#N)c(=O)n(C5CCCC5)c4n3)cc2)CC1  IC50 (Serine/threonine-protein kinase D3 (PRKD3, Homo sapiens, UniProt O94806); enzyme activity; inhibitor): 70.9 nM
CC(C)C[C@H](NC(=O)[C@H]1O[C@@H]1C(=O)O)C(=O)NCCCCN=C(N)N  IC50 (CTSB; enzyme activity; inhibitor): 3.15 nM
COc1ccccc1CONC(=O)c1ccc(C(N)=O)cc1  IC50 (SIRT6; enzyme activity; inhibitor; fluorescence): 61700 nM
Cc1cc(-c2cc(C#N)ccc2O[C@@H]2C[C@]2(CN(C)C)c2ccc(F)cc2F)n[nH]1 (racemic)  IC50 (ALK; enzyme activity; inhibitor; TR-FRET): 110 nM
